High-throughput results: PubChem BioAssay, Broad Institute
DENV2 CPE: inhibitors of DENV2 cytopathic effect | DENV2-infected cells, cytopathic effect rescue, plate reader | 350,000 compounds, 1.7% hits | CPE inhibition, % at 9.99 µM; in the data active = CPE inhibition above about 20%, passing the limit was not always enough; tested in BHK-21 cells
SIRT5 inh: blocks human SIRT5 desuccinylation of peptide; Q9NXA8; Purified SirT5, succinyl-peptide AMC, trypsin-coupled fluorescence; inhibition, % at 15 µM; 330,000 compounds, 1.1% hits; AID 652115; in the data active = inhibition above about 15%
MLL AF4-AF9 inh: inhibitors of human MLL-AF4/AF9 interaction; P42568; AlphaScreen, biotin-AF4 peptide binding to FLAG-AF9; inhibition, % at 10 µM; 350,000 compounds, 0.47% hits; AID 651704;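 active = every replicate reaching a set inhibition limit, whatever the replicate mean, cut at about 25% in these data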
Target sequence (P42568 whole entry, looked up): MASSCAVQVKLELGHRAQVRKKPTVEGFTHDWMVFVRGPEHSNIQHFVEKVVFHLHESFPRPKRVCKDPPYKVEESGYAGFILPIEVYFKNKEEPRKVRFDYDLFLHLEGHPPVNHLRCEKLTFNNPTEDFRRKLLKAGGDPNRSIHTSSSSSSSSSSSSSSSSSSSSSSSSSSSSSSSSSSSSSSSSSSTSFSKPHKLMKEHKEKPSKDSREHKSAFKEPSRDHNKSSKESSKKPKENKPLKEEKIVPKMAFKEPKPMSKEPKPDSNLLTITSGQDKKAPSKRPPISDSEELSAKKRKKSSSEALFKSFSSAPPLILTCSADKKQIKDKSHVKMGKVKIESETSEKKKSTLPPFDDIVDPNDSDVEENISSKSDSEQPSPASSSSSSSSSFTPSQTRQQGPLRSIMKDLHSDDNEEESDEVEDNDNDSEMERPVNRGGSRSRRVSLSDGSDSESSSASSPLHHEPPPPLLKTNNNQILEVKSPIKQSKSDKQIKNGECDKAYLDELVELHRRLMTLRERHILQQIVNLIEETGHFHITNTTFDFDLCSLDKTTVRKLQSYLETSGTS
S100A4 inh HTS: blocks human S100A4 binding to myosin IIA peptide; P26447; S100A4/TAMRA-MyoIIA peptide fluorescence polarization; inhibition, % at 10.7 µM; 360,000 compounds, 0.14% hits;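 active = mean inhibition of at least 70% across replicates, with every replicate also reaching that level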
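System – human S100A4 monomer protein, biochemical binding assay · Buffer or medium – Calcium-containing HEPES buffer, pH 7.2 · Timing – 5 min between mix addition and reading · Also added – TAMRA-labelled myosin IIA heavy-chain peptide probe, 5 nM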
CaV13 FRET inh: Primary screen for inhibitors of IQ motif and Ca2+-dependent inactivation inhibitor domain binding in CACNA1D, Förster resonance energy transfer in living cells, …; 340,000 compounds, 0.098% hits; AID 743397; inhibition, % at 12.3 µM; HEK cells, CFP/YFP FRET ICDI-IQ, plate reader, 10 min; percent FRET-ratio fall versus neutral wells;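 active = mean replicate inhibition of at least 30% and at least 1% of replicates passing that level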
Numbers stand for hits; i = inactive; ? = inconclusive; nt = no result shown; ! = not confirmed by another sample. Hits are enriched below; roughly 2.7% of the tested compounds scored in any of these assays.

SMILES	DENV2 CPE	SIRT5 inh	MLL AF4-AF9 inh	S100A4 inh HTS	CaV13 FRET inh
O=C(OCC(=O)N1CCc2ccccc21)[C@@H]1CCCN1S(=O)(=O)c1ccccc1F	49	i	i	i	i
COc1ccc(-c2ccc([C@H]3[C@@H](C#N)N(C(=O)NC4CCCCC4)[C@H]3CO)cc2)cc1	i	i	i	i	nt
Nc1nc(CSc2ccc(Cl)cc2)nc(N2CCCCC2)n1	i	18.0	i	i	i
CC(C)NC(=O)N(C)C[C@H]1OCc2cn(nn2)CCCC(=O)N([C@H](C)CO)C[C@@H]1C	i	i	i	i	i
CNC[C@@H]1Oc2c(N)cccc2C(=O)N([C@H](C)CO)C[C@H]1C	i	i	i	i	nt
O=C1N(Cc2ccccc2)Cc2ccccc2[C@@H]2OC(c3ccc(OCCCO)cc3)=N[C@]12Cc1ccccc1	26	i	i	i	nt
CCn1c2c(n(C(C)=O)c1=O)C[C@@H](c1ccccc1)[C@@H](C)[C@@H](C(=O)N1CCCC1)C2	50	nt	i	i	i
Cc1ccc(-c2ccccc2[C@H]2[C@@H](C#N)N(S(C)(=O)=O)[C@@H]2CO)cc1	i	i	i	i	nt
CCc1cc(Cn2nc(-c3ccccc3)cc2C(=O)NCc2cccc(Br)c2)on1	90	nt	i	i	i
C[C@H](CO)N1C[C@H](C)[C@@H](CN(C)C(=O)Nc2ccc3c(c2)OCO3)Oc2c(NS(=O)(=O)c3ccc(F)cc3)cccc2C1=O	48!	i	i	i	i
C[C@H](CO)N1C[C@H](C)[C@@H](CN(C)Cc2ccc(Cl)c(Cl)c2)OCCCC[C@H](C)Oc2ccc(NC(=O)Nc3cccc4ccccc34)cc2C1=O	33.1	i	i	i	nt
O=C(c1ccccc1)N1CCN(c2ccc(NCc3ccc4c(c3)OCO4)cc2)CC1	i	i	i	i	56
CCCN(C(=O)C(NC(=O)c1ccccc1)C(C)C)c1c(N)n(Cc2ccccc2)c(=O)[nH]c1=O (configuration not stated)	i	i	i	i	i
COc1ccc2c3c([nH]c2c1)[C@@H](CO)N(C(=O)C1CCCCC1)CC31CCN(C(=O)NC(C)C)CC1	i	i	i	i	nt
CCN(CC)c1ccc(C(NC(=O)C(C)C)c2ccc3cccnc3c2O)cc1 (configuration not stated)	i	i	29	i	i
COc1ccccc1S(=O)(=O)N[C@H]1CC[C@H](CCNC(=O)C2CC2)O[C@H]1CO	?	i	i	i	nt
O=C(C1=C[C@@H](c2ccccc2)C[C@@H](OCCCCO)O1)N1CCN(Cc2ccc3c(c2)OCO3)CC1	21.3!	i	i	i	i
N#Cc1cccc(-c2ccc(C3[C@H]4CNC[C@@H]3N4C(=O)Nc3ccc(F)cc3)cc2)c1 (some centres not stated)	23!	i	i	i	nt
N#C[C@@H]1[C@@H](c2ccc(C3=CCCCC3)cc2)[C@H](CO)N1C(=O)NC1CCCCC1	i	i	i	i	nt
C[C@@H]1CN([C@@H](C)CO)S(=O)(=O)c2ccc(C#Cc3cccnc3)cc2O[C@H]1CN(C)CC1CCCC1	i	i	i	i	nt
CN(C)C(=O)c1ccc(-c2ccc(C3[C@H]4CNC[C@@H]3N4C(=O)NC3CCCCC3)cc2)cc1 (some centres not stated)	i	i	i	i	nt
O=C(c1ccc(F)cc1)C1CCN(C(=O)Nc2ccccc2Cl)CC1	i	i	i	i	63.9
CCN(CC)S(=O)(=O)c1ccc(NC(=S)NC(=O)C(C)C)cc1	i	i	i	i	i
